Reference: ChEMBL document CHEMBL4033716, “The impact of the halogen bonding on D2 and 5-HT1A/5-HT7 receptor activity of azinesulfonamides of 4-[(2-ethyl)piperidinyl-1-yl]phenylpiperazines with antipsychotic and antidepressant properties” (Bioorg Med Chem, 2017)
Activity calls are given as the source filed them. The rule behind the calls is not given here.

Tests used:
[1] = target: T1, 5-hydroxytryptamine receptor 1A (Homo sapiens, UniProt P08908); assay: Displacement of [3H]-8-OH-DPAT from human 5-HT1A receptor expressed in HEK293 cell membranes after 1 hr by microbeta liquid scintillation counting analysis
T1 sequence (P08908 whole entry): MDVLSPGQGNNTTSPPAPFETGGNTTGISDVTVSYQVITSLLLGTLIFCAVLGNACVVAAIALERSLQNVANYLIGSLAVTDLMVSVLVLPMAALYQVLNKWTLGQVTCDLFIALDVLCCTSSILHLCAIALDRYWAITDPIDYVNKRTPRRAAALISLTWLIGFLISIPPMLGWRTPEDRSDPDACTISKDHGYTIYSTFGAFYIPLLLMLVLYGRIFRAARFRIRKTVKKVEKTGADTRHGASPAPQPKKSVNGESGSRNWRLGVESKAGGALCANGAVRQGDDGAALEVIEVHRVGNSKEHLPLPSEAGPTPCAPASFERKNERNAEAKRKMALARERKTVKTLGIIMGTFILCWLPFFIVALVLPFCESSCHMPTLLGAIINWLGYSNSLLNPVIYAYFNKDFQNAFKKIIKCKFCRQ
Outline: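 HEK293 membranes with stably expressed human 5-HT1A, washed by two 35 000 g spins. Buffer 50 mM Tris-HCl, 0.1 mM EDTA, 4 mM MgCl₂, 10 μM pargyline, 0.1% ascorbate. Incubated 1 h at room temperature, then rapid filtration. 10 µM 5-HT defined nonspecific binding. Tested in triplicate over 10⁻¹¹–10⁻⁴ M (7–8 concentrations). Ki via Cheng-Prusoff, mean of ≥3 experiments.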

[2] = target: T2, D(2) dopamine receptor (Homo sapiens, UniProt P14416); assay: Displacement of [3H]-Raclopride from human dopamine D2L receptor expressed in HEK293 cell membranes after 1 hr by microbeta liquid scintillation counting analysis
Outline: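 HEK293 membranes expressing human D2L. Incubated 1 h at 37°C, rapid filtration. 1 µM (+)butaclamol defined nonspecific binding. Triplicates at 7–8 concentrations, 10⁻¹¹–10⁻⁴ M. Ki via Cheng-Prusoff, ≥3 experiments.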

[3] = target: T3, 5-hydroxytryptamine receptor 7 (Homo sapiens, UniProt P34969); assay: Displacement of [3H]-5-CT from human 5-HT7 receptor expressed in HEK293 cell membranes after 1 hr by microbeta liquid scintillation counting analysis
Outline: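 Membranes from HEK293 pellets stably expressing human 5-HT7b, homogenized and centrifuged twice at 35 000 g (4°C) with 15 min 37°C incubation between. Buffer 50 mM Tris-HCl, 4 mM MgCl₂, 10 μM pargyline, 0.1% ascorbate. Incubated 1 h at 37°C, then filtered. Nonspecific binding defined with 10 µM 5-HT. Triplicates at 7–8 concentrations (10⁻¹¹–10⁻⁴ M). Ki by Cheng-Prusoff, ≥3 experiments.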

[4] = target: 5-hydroxytryptamine receptor 6 (Homo sapiens, UniProt P50406); assay: Displacement of [3H]-LSD from human 5-HT6 receptor expressed in HEK293 cell membranes after 1 hr by microbeta liquid scintillation counting analysis
Outline: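 Human 5-HT6 stably expressed in HEK293; cell membranes washed by two 35 000 g spins. Buffer 50 mM Tris-HCl, 0.5 mM EDTA, 4 mM MgCl₂. Incubated 1 h at 37°C, filtered. Nonspecific binding with 10 µM methiothepine. 7–8 concentrations (10⁻¹¹–10⁻⁴ M) in triplicate. Ki by Cheng-Prusoff, ≥3 experiments.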

[5] = target: 5-hydroxytryptamine receptor 2A (Homo sapiens, UniProt P28223); assay: Displacement of [3H]-Ketanserin from human 5-HT2A receptor expressed in HEK293 cell membranes after 1 hr by microbeta liquid scintillation counting analysis
Outline: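 Competition binding on membranes from HEK293 cells stably expressing human 5-HT2A, prepared by homogenization and two 35 000 g centrifugations. Incubated 1 h at 37°C, then filtered and counted. Triplicate points at 7–8 concentrations, 10⁻¹¹–10⁻⁴ M. Ki from Cheng-Prusoff, ≥3 separate experiments.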

[6] = tested on: Mus musculus; assay: Antidepressant-like activity in Swiss albino mouse assessed as decrease in immobility time at 1.25 mg/kg, ip for 30 mins measured last 4 mins of 6 mins test by forced swim test relative to control; assay type: functional; set-up: scale not given: the % may be the effect or the level left
Outline: (§1)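 Male Swiss albino mice (22–26 g), used once, observer blind. Drugs dissolved in distilled water, given i.p. at 10 ml/kg: test compounds 60 min, citalopram 30 min before testing; controls got vehicle. Mice placed 6 min in a cylinder with 10 cm water at 23–25°C; immobility scored over the last 4 min. 7–12 mice/group; one-way ANOVA then Bonferroni.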

[7] = tested on: Mus musculus; assay: Antipsychotic activity in CD-1 mouse assessed as inhibition of dizocilpine-induced hyperlocomotor activity at 0.5 mg/kg, ip pretreated with dizocilpine for 15 mins followed by compound administration for 60 mins; assay type: functional, organism-based
Outline: (§2)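 Male CD-1 mice, tested in the light phase, observer blind. Test compounds i.p. 60 min and MK-801 i.p. 15 min before testing, in distilled water at 10 ml/kg; vehicle controls. After 30 min cage habituation, ambulation recorded by activity monitor for 1 h in 5-min bins. 8–10 animals/group; mean ± SEM, one-way ANOVA with Bonferroni test.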

[8] = target: T3, 5-hydroxytryptamine receptor 7; assay: Antagonist activity at human 5-HT7 receptor expressed in CHOK1 cells assessed as inhibition of serotonin-induced cAMP production at 1 uM after 30 mins by HTRF assay; assay type: functional, cell-based
Outline: (§3)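 Cellular cAMP functional antagonist assay run by a contract lab. Human 5-HT7 receptor was stably expressed in CHO cells, and human 5-HT1A in HEK293 cells. Read-out was % inhibition of the control agonist response.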

[9] = target: T2, D(2) dopamine receptor; assay: Antagonist activity at human dopamine D2 receptor expressed in HEK293 cells at 1 uM assessed as inhibition of dopamine-induced cAMP production; assay type: functional, cell-based
Outline: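 Cellular cAMP antagonist assay run by a contract lab on HEK293 cells stably expressing human D2 receptor. Compound tested at 10⁻⁶ M. Result given as % inhibition of the control agonist response to dopamine 30 nM.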

[10] = tested on: Mus musculus; assay: Antipsychotic activity in CD-1 mouse assessed as inhibition of MK-801-induced hyperlocomotor activity at 5 to 20 mg/kg, ip pretreated with MK-801 for 15 mins followed by compound administration for 60 mins; assay type: functional, organism-based; outline: as §2
[11] = target: T4, 5-hydroxytryptamine receptor 1A (Homo sapiens) (UniProt P08908); assay: Antagonist activity at human 5-HT1A receptor expressed in HEK293 cells assessed as inhibition of 8-OH-DPAT-induced cAMP production at 1 uM by fluorescence assay; assay type: functional, cell-based; outline: as §3
T4 sequence (whole entry): T1 sequence (P08908 whole entry)

[12] = tested on: Mus musculus; assay: Antidepressant-like activity in Swiss albino mouse assessed as decrease in immobility time administered ip for 30 mins measured last 4 mins of 6 mins test by forced swim test relative to control; assay type: functional; settings: read-out: MED; outline: as §1
[13] = tested on: Mus musculus; assay: Antipsychotic activity in CD-1 mouse assessed as inhibition of MK-801-induced hyperlocomotor activity at 10 to 20 mg/kg, ip pretreated with MK-801 for 15 mins followed by compound administration for 60 mins; assay type: functional, organism-based; outline: as §2
[14] = tested on: Mus musculus; assay: Antidepressant-like activity in Swiss albino mouse assessed as decrease in immobility time at 0.625 mg/kg measured last 4 mins of 6 mins test by forced swim test relative to control; assay type: functional; set-up: scale not given: the % may be the effect or the level left; outline: as §1
[15] = tested on: Mus musculus; assay: Antipsychotic activity in CD-1 mouse assessed as inhibition of MK-801-induced hyperlocomotor activity administered ip pretreated with MK-801 for 15 mins followed by compound treatment for 60 mins; assay type: functional; settings: CD-1, ip, read-out: MED; outline: as §2
[16] = tested on: Mus musculus; assay: Antipsychotic activity in CD-1 mouse assessed as inhibition of MK-801-induced hyperlocomotor activity at 2.5 to 30 mg/kg, ip pretreated with MK-801 for 15 mins followed by compound administration for 60 mins; assay type: functional, organism-based; outline: as §2
[17] = tested on: Mus musculus; assay: Antidepressant-like activity in Swiss albino mouse assessed as decrease in immobility time at 2.5 mg/kg, ip measured last 4 mins of 6 mins test by forced swim test relative to control; assay type: functional; set-up: scale not given: the % may be the effect or the level left; outline: as §1
[18] = tested on: Mus musculus; assay: Antidepressant-like activity in Swiss albino mouse assessed as decrease in immobility time at 1.25 mg/kg, ip measured last 4 mins of 6 mins test by forced swim test relative to control; assay type: functional; set-up: scale not given: the % may be the effect or the level left; outline: as §1
[19] = tested on: Mus musculus; assay: Antipsychotic activity in CD-1 mouse assessed as inhibition of MK-801-induced hyperlocomotor activity at 30 mg/kg, ip pretreated with MK-801 for 15 mins followed by compound administration for 60 mins; assay type: functional, organism-based; outline: as §2

T2 sequence (P14416 whole entry): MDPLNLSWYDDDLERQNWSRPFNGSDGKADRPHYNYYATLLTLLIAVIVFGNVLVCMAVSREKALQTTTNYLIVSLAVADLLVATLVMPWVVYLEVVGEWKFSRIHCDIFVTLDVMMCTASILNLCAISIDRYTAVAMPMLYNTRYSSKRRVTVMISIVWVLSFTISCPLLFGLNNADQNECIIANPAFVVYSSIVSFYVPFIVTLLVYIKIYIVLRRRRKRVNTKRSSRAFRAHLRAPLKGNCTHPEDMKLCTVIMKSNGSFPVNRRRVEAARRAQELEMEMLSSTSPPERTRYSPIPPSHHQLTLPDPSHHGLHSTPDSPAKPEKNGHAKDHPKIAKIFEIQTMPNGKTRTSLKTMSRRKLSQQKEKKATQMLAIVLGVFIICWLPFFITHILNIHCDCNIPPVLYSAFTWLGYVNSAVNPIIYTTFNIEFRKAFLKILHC
Sequence of 5-hydroxytryptamine receptor 2A (P28223 whole entry): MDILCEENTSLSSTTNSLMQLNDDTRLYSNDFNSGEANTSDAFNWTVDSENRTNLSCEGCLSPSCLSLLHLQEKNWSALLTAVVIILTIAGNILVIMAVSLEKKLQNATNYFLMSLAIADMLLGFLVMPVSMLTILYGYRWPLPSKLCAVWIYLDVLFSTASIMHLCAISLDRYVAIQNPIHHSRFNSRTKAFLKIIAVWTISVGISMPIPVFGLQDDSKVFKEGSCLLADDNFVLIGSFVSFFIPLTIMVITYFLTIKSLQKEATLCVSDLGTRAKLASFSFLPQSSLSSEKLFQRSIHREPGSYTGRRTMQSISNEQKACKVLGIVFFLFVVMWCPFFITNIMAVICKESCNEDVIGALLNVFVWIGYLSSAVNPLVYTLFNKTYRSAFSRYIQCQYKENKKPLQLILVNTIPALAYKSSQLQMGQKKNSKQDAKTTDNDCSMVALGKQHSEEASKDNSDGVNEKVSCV
Sequence of 5-hydroxytryptamine receptor 6 (P50406 whole entry): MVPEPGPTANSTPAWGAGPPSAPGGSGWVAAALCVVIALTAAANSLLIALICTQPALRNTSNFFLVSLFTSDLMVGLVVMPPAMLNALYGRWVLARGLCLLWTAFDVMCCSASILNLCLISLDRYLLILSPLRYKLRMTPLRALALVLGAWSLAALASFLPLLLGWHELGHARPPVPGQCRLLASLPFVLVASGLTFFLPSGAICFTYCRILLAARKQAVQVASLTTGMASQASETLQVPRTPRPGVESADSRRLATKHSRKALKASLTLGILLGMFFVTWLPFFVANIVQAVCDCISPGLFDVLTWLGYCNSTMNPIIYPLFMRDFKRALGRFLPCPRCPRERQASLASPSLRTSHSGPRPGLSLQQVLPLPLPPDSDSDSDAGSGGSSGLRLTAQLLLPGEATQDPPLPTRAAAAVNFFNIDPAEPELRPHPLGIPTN
T3 sequence (P34969 whole entry): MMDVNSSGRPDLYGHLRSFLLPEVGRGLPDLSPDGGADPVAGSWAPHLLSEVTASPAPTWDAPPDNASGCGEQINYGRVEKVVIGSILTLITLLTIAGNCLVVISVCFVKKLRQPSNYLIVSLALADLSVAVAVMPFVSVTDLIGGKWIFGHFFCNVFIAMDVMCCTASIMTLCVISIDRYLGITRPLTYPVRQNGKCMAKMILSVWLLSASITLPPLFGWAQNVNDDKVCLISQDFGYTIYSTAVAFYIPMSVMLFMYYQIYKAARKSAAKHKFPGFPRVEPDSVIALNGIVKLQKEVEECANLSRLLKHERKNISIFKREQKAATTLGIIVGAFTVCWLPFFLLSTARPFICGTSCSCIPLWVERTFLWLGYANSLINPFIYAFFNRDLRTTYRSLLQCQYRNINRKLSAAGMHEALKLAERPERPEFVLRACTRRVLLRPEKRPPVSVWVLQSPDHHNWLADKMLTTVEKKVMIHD

| SMILES | Ki [1] | Ki [2] | Ki [3] | Ki [4] | Ki [5] | further results |
| --- | --- | --- | --- | --- | --- | --- |
| O=S(=O)(c1cccc2ncccc12)N1CCC(CCN2CCN(c3ccc(Cl)c(Cl)c3)CC2)CC1 | 257 nM | 121 nM | 52 nM | 791 nM | 336 nM |  |
| CN(C)CCCC1(c2ccc(F)cc2)OCc2cc(C#N)ccc21 (configuration not stated) [CITALOPRAM] |  |  |  |  |  | Activity [6]: 28% |
| O=C1CCc2ccc(OCCCCN3CCN(c4cccc(Cl)c4Cl)CC3)cc2N1 |  |  |  |  |  | inhibition [7]: Active |
| O=S(=O)(c1cccc2ncccc12)N1CCC(CCN2CCN(c3cccc(C(F)(F)F)c3)CC2)CC1 | 40 nM | 149 nM | 56 nM | 640 nM | 530 nM |  |
| O=S(=O)(c1cccc2ncccc12)N1CCC(CCN2CCN(c3cccc(Cl)c3Cl)CC2)CC1 | 45 nM | 36 nM | 55 nM | 401 nM | 286 nM | minimal effective dose ([12]; in the assay text read “for 60 mins” for “for 30 mins”): 0.625 mg/kg; inhibition [13]: Active; inhibition [8]: 69%; Activity [14]: 23%; inhibition [9]: 88%; minimal effective dose [15]: 10 mg/kg; inhibition [11]: 63% |
| O=S(=O)(c1cncc2ccccc12)N1CCC(CCN2CCN(c3ccc(Cl)cc3)CC2)CC1 |  |  |  |  |  | inhibition [16]: Active; minimal effective dose [12]: 30 mg/kg; minimal effective dose [15]: 5 mg/kg |
| O=S(=O)(c1cccc2ncccc12)N1CCC(CCN2CCN(c3ccc(Cl)cc3)CC2)CC1 | 740 nM | 141 nM | 37 nM | 1020 nM | 152 nM |  |

Now from value to compound, other results behind:

| Ki [1] | Ki [2] | Ki [3] | Ki [4] | Ki [5] | SMILES | further results |
| --- | --- | --- | --- | --- | --- | --- |
| 749 nM | 1240 nM | 209 nM | 6710 nM | 646 nM | O=S(=O)(c1cccc2ncccc12)N1CCC(CCN2CCN(c3ccccc3)CC2)CC1 |  |
| 759 nM | 223 nM | 29 nM | 1460 nM | 139 nM | O=S(=O)(c1cccc2ncccc12)N1CCC(CCN2CCN(c3ccc(F)cc3)CC2)CC1 |  |
| 543 nM | 1220 nM | 174 nM | 2410 nM | 410 nM | O=S(=O)(c1cncc2ccccc12)N1CCC(CCN2CCN(c3ccccc3)CC2)CC1 |  |
| 370 nM | 1010 nM | 142 nM | 3800 nM | 691 nM | O=S(=O)(c1cncc2ccccc12)N1CCC(CCN2CCN(c3cccc(F)c3)CC2)CC1 |  |
| 975 nM | 418 nM | 14 nM | 1860 nM | 156 nM | O=S(=O)(c1cncc2ccccc12)N1CCC(CCN2CCN(c3ccc(F)cc3)CC2)CC1 |  |
| 609 nM | 1820 nM | 165 nM | 8280 nM | 665 nM | O=S(=O)(c1cccc2ncccc12)N1CCC(CCN2CCN(c3cccc(F)c3)CC2)CC1 |  |
| 54 nM | 76 nM | 37 nM | 445 nM | 197 nM | O=S(=O)(c1cccc2ncccc12)N1CCC(CCN2CCN(c3cccc(Cl)c3)CC2)CC1 |  |
| 324 nM | 145 nM | 36 nM | 1040 nM | 179 nM | O=S(=O)(c1cncc2ccccc12)N1CCC(CCN2CCN(c3ccc(Cl)c(Cl)c3)CC2)CC1 |  |
| 29 nM | 30 nM | 39 nM | 309 nM | 371 nM | O=S(=O)(c1cncc2ccccc12)N1CCC(CCN2CCN(c3cccc(Cl)c3Cl)CC2)CC1 | inhibition [8]: 75%; inhibition [9]: 79%; inhibition [10]: inactive; inhibition [11]: 64% |
| 32 nM | 37 nM | 18 nM | 1190 nM | 157 nM | O=S(=O)(c1cncc2ccccc12)N1CCC(CCN2CCN(c3cccc(Cl)c3)CC2)CC1 | inhibition [8]: 73%; Activity [17]: 32%; Activity [18]: 36%; inhibition [9]: 85%; inhibition [19]: Active; inhibition [11]: 69% |
| 30 nM | 148 nM | 52 nM | 1020 nM | 161 nM | O=S(=O)(c1cncc2ccccc12)N1CCC(CCN2CCN(c3cccc(C(F)(F)F)c3)CC2)CC1 |  |
